Test results from ChEMBL document CHEMBL1150874, “Antiviral phenylpropanoid glycosides from the medicinal plant Markhamia lutea” (J Nat Prod, 1998).
≈ marks a conversion by molar mass, not a printed value.

Key:
Human alphaherpesvirus 1 = experiment: Antiviral activity against HSV1 infected in human Hep2 cells assessed as virus-induced cytopathic effect after 3 days; assay type: functional, organism-based; conditions: Human alphaherpesvirus 1, HEp-2, 72 h
[1] = Cytotoxicity against HSV1 infected human Hep2 cells after 3 days; assay type: cell-based; conditions: HEp-2, 72 h
Human alphaherpesvirus 2 = experiment: Antiviral activity against HSV2 infected in human Hep2 cells assessed as virus-induced cytopathic effect after 3 days; assay type: functional, organism-based; conditions: Human alphaherpesvirus 2, HEp-2, 72 h
[2] = Selectivity index, ratio of EC50 for HSV1 by cytopathic effect over IC50 for human Hep2 cells; assay type: functional, HEp-2
[3] = Selectivity index, ratio of EC50 for HSV2 by cytopathic effect over IC50 for human Hep2 cells; assay type: functional, HEp-2
[4] = Cytotoxicity against HSV2 infected human Hep2 cells after 3 days; assay type: cell-based; conditions: HEp-2, 72 h
[5] = tested on: Respiratory syncytial virus; experiment: Antiviral activity against RSV A-2 infected in human Hep2 cells after 3 days by plaque neutralization assay; assay type: functional, organism-based; conditions: HEp-2, 72 h
[6] = Selectivity index, […] for human Hep2 cells administered 3 hrs after infection; assay type: functional, HEp-2
Method in brief: (§1)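 RSV (Long, CPE) in Hep-2 cells, seeded the day before at 10 000 cells/well in high-glucose DMEM with 2% or 10% heat-inactivated FBS. Virus (3000 PFU) or medium alone was adsorbed for 3 h at 37 °C, then 3-fold dilutions were added (eight concentrations, 830-0.38 or […] final). Incubation was 3 days at 37 °C, then neutral red stain. EC50 and IC50 were in µg/mL; SI = IC50/EC50.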

[7] = tested on: Respiratory syncytial virus; experiment: Antiviral activity against RSV long infected in human Hep2 cells assessed as virus-induced cytopathic effect after 3 days; assay type: functional, organism-based; conditions: HEp-2, 72 h
[8] = Cytotoxicity against mCMV RM-461 infected human Hep2 cells after 3 days; assay type: cell-based; conditions: HEp-2, 72 h
[9] = Cytotoxicity against human Hep2 cells administered 3 hrs postinfection; assay type: cell-based; conditions: HEp-2, 3 h; method in brief: as §1
[10] = Selectivity index, ratio of EC50 for RSV long by cytopathic effect over IC50 for human Hep2 cells; assay type: functional, HEp-2
[11] = tested on: Respiratory syncytial virus; experiment: Antiviral activity against RSV infected in human Hep2 cells assessed as virus-induced cytopathic effect administered 3 hrs postinfection; assay type: functional, organism-based; conditions: HEp-2, 3 h; method in brief: as §1
[12] = Cytotoxicity against RSV long infected human Hep2 cells after 3 days; assay type: cell-based; conditions: HEp-2, 72 h
[13] = Cytotoxicity against VZV 3CV-1 infected human Hep2 cells after 3 days; assay type: cell-based; conditions: HEp-2, 72 h
[14] = Selectivity index, […] for human Hep2 cells; assay type: functional, HEp-2
[15] = Cytotoxicity against RSV A-2 infected human Hep2 cells after 3 days; assay type: cell-based; conditions: HEp-2, 72 h
Human alphaherpesvirus 3 = experiment: Antiviral activity against VZV 3CV-1 infected in human Hep2 cells after 3 days by plaque neutralization assay; assay type: functional, organism-based; conditions: Human alphaherpesvirus 3, HEp-2, 72 h
[16] = Selectivity index, ratio of EC50 for mCMV RM461 by cytopathic effect over IC50 for human Hep2 cells; assay type: functional, HEp-2
Murine cytomegalovirus = experiment: Antiviral activity against mCMV RM461 infected in human Hep2 cells assessed as virus-induced cytopathic effect after 3 days; conditions: HEp-2, 72 h

| SMILES | IC50 [4] [µg/mL] | Ratio IC50/EC50 [6] | EC50 [7] [µg/mL] | IC50 [9] [µg/mL] | Ratio IC50/EC50 [10] | EC50 [11] [µg/mL] | IC50 ([12]; read-out: IC50) [µg/mL] | further results |
| --- | --- | --- | --- | --- | --- | --- | --- | --- |
| Nc1nc2c(ncn2COCCO)c(=O)[nH]1 [ACYCLOVIR] | > 10 |  |  |  |  |  |  | EC50 (Human alphaherpesvirus 1): 0.26 µg/mL (≈ 1.15 µM); IC50 [1]: > 67 µg/mL; EC50 (Human alphaherpesvirus 2): 2.3 µg/mL (≈ 10.2 µM); Ratio IC50/EC50 [2]: >250; Ratio IC50/EC50 [3]: >4.3 |
| C[C@@H]1O[C@@H](O[C@@H]2[C@@H](O)[C@H](OCCc3ccc(O)c(O)c3)O[C@H](COC(=O)/C=C/c3ccc(O)c(O)c3)[C@H]2O)[C@H](O)[C@H](O)[C@H]1O [ISOACTEOSIDE] | 27 (≈ 43.2 µM) | 735 | 0.62 (≈ 0.993 µM) | 125 (≈ 200 µM) | 84 | 0.17 (≈ 0.272 µM) | 51.4 (≈ 82.3 µM) | IC50 [1]: 30 µg/mL (≈ 48 µM); EC50 [5]: 1.1 µg/mL (≈ 1.76 µM); IC50 [8]: 89 µg/mL (≈ 142 µM); IC50 [13]: 75 µg/mL (≈ 120 µM) |
| CC(=O)OC[C@H]1O[C@@H](OCCc2ccc(O)c(O)c2)[C@H](OC(C)=O)[C@@H](O[C@@H]2O[C@@H](C)[C@H](OC(C)=O)[C@@H](OC(C)=O)[C@H]2OC(C)=O)[C@@H]1OC(=O)/C=C/c1ccc(O)c(O)c1 |  |  | 5.87 (≈ 7.03 µM) |  | 4.4 |  | 26.2 (≈ 31.4 µM) |  |
| COc1cc(/C=C/C(=O)OC[C@H]2O[C@@H](OCCc3ccc(O)c(O)c3)[C@H](O[C@@H]3OC[C@](O)(CO)[C@@H]3O)[C@@H](O[C@@H]3O[C@@H](C)[C@H](O)[C@@H](O)[C@H]3O)[C@@H]2O)ccc1O [LUTEOSIDE C] |  | >28 | 15.5 (≈ 20.1 µM) | > 330 | 12 | 12 (≈ 15.6 µM) | 189 (≈ 245 µM) |  |
| CC(=O)OC[C@H]1O[C@@H](OCCc2ccc(OC(C)=O)c(OC(C)=O)c2)[C@H](OC(C)=O)[C@@H](O[C@@H]2O[C@@H](C)[C@H](OC(C)=O)[C@@H](OC(C)=O)[C@H]2OC(C)=O)[C@@H]1OC(=O)/C=C/c1ccc(OC(C)=O)c(OC(C)=O)c1 [VERBASCOSIDE NONAACETATE] |  |  |  |  |  |  | 33.7 (≈ 33.6 µM) |  |
| CC(=O)Oc1ccc(/C=C/C(=O)OC[C@H]2O[C@@H](OCCc3ccc(OC(C)=O)c(OC(C)=O)c3)[C@H](OC(C)=O)[C@@H](O[C@@H]3O[C@@H](C)[C@H](OC(C)=O)[C@@H](OC(C)=O)[C@H]3OC(C)=O)[C@@H]2OC(C)=O)cc1OC(C)=O [ISOVERBASCOSIDE NOAACETATE] |  |  | 3.4 (≈ 3.39 µM) |  | 3.3 |  | 11.2 (≈ 11.2 µM) |  |
| CC(=O)O[C@@H]1[C@@H](OC(C)=O)[C@H](C)O[C@@H](O[C@@H]2[C@@H](OC(C)=O)[C@H](OCCc3ccc(O)c(O)c3)O[C@H](COC(=O)/C=C/c3ccc(O)c(O)c3)[C@H]2OC(C)=O)[C@@H]1OC(C)=O |  |  | 1.93 (≈ 2.31 µM) |  | 8.2 |  | 15.9 (≈ 19 µM) |  |
| NC(=O)c1ncn([C@@H]2O[C@H](CO)[C@@H](O)[C@H]2O)n1 [RIBAVIRIN] |  | 10.8 | 1.8 (≈ 7.37 µM) | 25 (≈ 102 µM) | 19 | 2.3 (≈ 9.42 µM) | 35 (≈ 143 µM) | Ratio IC50/EC50 [14]: 11; IC50 [15]: 25 µg/mL (≈ 102 µM); EC50 [5]: 2.2 µg/mL (≈ 9.01 µM) |
| CC(=O)OC[C@H]1O[C@@H](OCCc2ccc(O)c(O)c2)[C@H](O[C@@H]2OC[C@](O)(CO)[C@@H]2O)[C@@H](O[C@@H]2O[C@@H](C)[C@H](O)[C@@H](O)[C@H]2O)[C@@H]1OC(=O)/C=C/c1ccc(O)c(O)c1 [LUTEOSIDE A] |  | 16 | 0.87 (≈ 1.09 µM) | 180 (≈ 225 µM) | 89 | 11 (≈ 13.8 µM) | 77 (≈ 96.4 µM) |  |
| Nc1nc2c(ncn2COC(CO)CO)c(=O)[nH]1 [GANCICLOVIR] |  |  |  |  |  |  |  | IC50 [8]: > 100 µg/mL; EC50 (Human alphaherpesvirus 3): 26.7 µg/mL (≈ 105 µM); Ratio IC50/EC50 [16]: >20; IC50 [13]: 840 µg/mL (≈ 3290 µM); EC50 (Murine cytomegalovirus): 5 µg/mL (≈ 19.6 µM) |
| C[C@@H]1O[C@@H](O[C@@H]2[C@@H](O)[C@H](OCCc3ccc(O)c(O)c3)O[C@H](CO)[C@H]2OC(=O)/C=C/c2ccc(O)c(O)c2)[C@H](O)[C@H](O)[C@H]1O [ACETOSIDE] | 71 (≈ 114 µM) | 415 | 0.8 (≈ 1.28 µM) | 108 (≈ 173 µM) | 85 | 0.26 (≈ 0.416 µM) |  | EC50 [5]: 9.7 µg/mL (≈ 15.5 µM); IC50 [8]: 44 µg/mL (≈ 70.4 µM); IC50 [12]: 76.9 µg/mL (≈ 123 µM) |
| C[C@@H]1O[C@@H](O[C@H]2[C@H](O)[C@@H](COC(=O)/C=C/c3ccc(O)c(O)c3)O[C@@H](OCCc3ccc(O)c(O)c3)[C@@H]2O[C@@H]2OC[C@](O)(CO)[C@@H]2O)[C@H](O)[C@H](O)[C@H]1O [LUTEOSIDE B] | 90 (≈ 119 µM) | 780 | 3.4 (≈ 4.49 µM) | 180 (≈ 238 µM) | >19 | 0.23 (≈ 0.304 µM) | > 67 | IC50 [1]: 93 µg/mL (≈ 123 µM) |
